37 compounds from ChEMBL document CHEMBL1123615, “1,3-Dialkyl-4-(iminoarylmethyl)-1H-pyrazol-5-ols. A series of novel potential antipsychotic agents” (J Med Chem, 1987) can be followed below.

Test [1] has as its system Mus musculus. Description: Inhibition of ataxia in mice by intraperitoneal administration. Type of test: functional. The following applies: ip. The essentials:
(§1)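 Mice scored for inhibition of spontaneous locomotor activity and for ataxia (impaired motor coordination). Nine mice per dose; ED50 derived from at least three doses.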

The subject of test [2] is Mus musculus. Description: Inhibition of locomotor activity (LMA) and motor coordination in mice by intraperitoneal administration. Particulars: ip. It is filed as functional. The essentials:
as §1

The next test has as its target D(2) dopamine receptor (Rattus norvegicus, UniProt P61169). Briefly: In vitro binding affinity against Dopamine receptor D2 by displacement of [3H]haloperidol from rat striatal membranes. It is filed as cell membranes, Membrane. For orientation: In a radioligand displacement assay an active substance lowers the binding of a labelled ligand.
In test [3] the test system is Rattus norvegicus. Description: Inhibition of self-stimulation in rats, activity expressed as ED50 mg/kg per orally. Type of test: functional. Particulars: po. In outline:
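Oral dosing in rats; suppression of high baseline self-stimulation measured; ED50 given in mg/kg.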

The next test concerns the target D(1A) dopamine receptor (Rattus norvegicus, UniProt P18901). Description: Affinity for displacement of [3H]SCH-23390 labeled Dopamine receptor D1. In outline:
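[3H]SCH23390 binding (D1 label), run by a method from earlier work. IC50 obtained by non-linear regression over four or five concentrations. Reference standard SCH23390 included.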

The subject of test [4] is Rattus norvegicus. Briefly: Effect on serum prolactin level, activity expressed as percent control at 23.7 and 27.0 mg/kg per orally. It is filed as functional. The essentials:
(§2)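 Rats dosed orally and killed 1 h after administration; serum prolactin measured. Values are means from groups of five animals, expressed as % of vehicle control.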

The target of test [5] is alpha-1 adrenergic receptor (Rattus norvegicus). Description: Affinity for displacement of [3H]WB-4101 labeled alpha-1 adrenergic receptor.
For test [6], the system named is Rattus norvegicus. Briefly: Inhibition of sidman avoidance in rats, activity expressed as ED50 mg/kg per orally. It is filed as functional. The following applies: po. The essentials: (§3)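 Sidman avoidance in rats or squirrel monkeys with oral dosing; ED50 given in mg/kg.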
Test [7] can be described thus: Extrapyramidal syndrome(EPS) signs in cebus monkeys, activity expressed as MED mg/kg per orally. Type of test: functional. Particulars: po; read-out: MED. The essentials:
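Cebus monkeys previously sensitized to haloperidol, observed for dystonic signs after oral dosing. Minimal effective dose determined in at least three animals.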

Test [8] is described as follows: Inhibition of sidman avoidance in squirrel monkeys, activity expressed as ED50 mg/kg per orally. The following applies: po. It is filed as functional. The essentials: as §3
For test [9], the target named is alpha-2 adrenergic receptor (Rattus norvegicus). Briefly: Affinity for displacement of [3H]clonidine labeled alpha-2 adrenergic receptor.
Test [10] concerns Rattus norvegicus. Briefly: Effect on serum prolactin level, activity expressed as percent control at 23.7 mg/kg per orally. It is filed as functional. The following applies: in the assay text read “27.0 mg/kg” for “23.7 mg/kg”. The essentials:
as §2

Test [11] concerns Rattus norvegicus. Description: Effect on serum prolactin level, activity expressed as percent control at 27.0 mg/kg per orally. It is filed as functional. The essentials:
as §2

Sequence of D(2) dopamine receptor (P61169 whole entry): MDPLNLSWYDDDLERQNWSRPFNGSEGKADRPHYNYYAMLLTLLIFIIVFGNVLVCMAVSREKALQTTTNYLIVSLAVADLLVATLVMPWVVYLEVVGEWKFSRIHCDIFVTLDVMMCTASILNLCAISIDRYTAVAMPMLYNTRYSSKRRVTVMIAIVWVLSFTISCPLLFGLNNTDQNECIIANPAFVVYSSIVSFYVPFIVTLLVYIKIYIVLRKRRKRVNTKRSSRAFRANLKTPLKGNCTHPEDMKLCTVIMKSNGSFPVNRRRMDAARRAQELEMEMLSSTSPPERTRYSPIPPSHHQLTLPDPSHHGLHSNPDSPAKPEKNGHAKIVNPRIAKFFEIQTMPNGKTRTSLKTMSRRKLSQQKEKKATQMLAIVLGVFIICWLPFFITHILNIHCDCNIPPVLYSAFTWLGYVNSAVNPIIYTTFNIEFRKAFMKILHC
Sequence of D(1A) dopamine receptor (P18901 whole entry): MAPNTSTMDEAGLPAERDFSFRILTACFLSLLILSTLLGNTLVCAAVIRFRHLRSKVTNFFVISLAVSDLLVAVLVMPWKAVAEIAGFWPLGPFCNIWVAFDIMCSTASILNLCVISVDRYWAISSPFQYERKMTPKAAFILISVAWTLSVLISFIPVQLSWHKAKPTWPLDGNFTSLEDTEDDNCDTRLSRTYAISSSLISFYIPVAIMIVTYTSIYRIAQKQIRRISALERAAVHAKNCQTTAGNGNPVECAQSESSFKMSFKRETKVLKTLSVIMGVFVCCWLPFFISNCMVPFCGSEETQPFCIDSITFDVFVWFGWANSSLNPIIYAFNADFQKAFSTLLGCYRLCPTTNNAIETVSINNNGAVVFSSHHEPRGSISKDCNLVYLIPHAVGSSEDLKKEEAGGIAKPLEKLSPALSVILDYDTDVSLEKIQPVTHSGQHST

With `CCn1[nH]c(C)c(C(=N)c2ccccc2)c1=O`, the 50% effective dose (ED50) (as a rule, the midpoint of the dose-response relation) was determined as 21.5 mg/kg in the test with Mus musculus [1] and 11.8 mg/kg with Mus musculus [2]. Further, the IC50 (in general, the midpoint of a concentration-inhibition curve) at D(2) dopamine receptor is > 10 µM.

Take `Cc1[nH]n(C)c(=O)c1C(=N)c1ccc(Cl)cc1`: the ED50 was > 56 mg/kg in the test on Mus musculus [1] and 18.9 mg/kg with Mus musculus [2].

Consider `Cc1[nH]n(C)c(=O)c1C(=N)c1cccc(F)c1`, for which the ED50 is 63.6 mg/kg in the test with Mus musculus [1] and 35.6 mg/kg with Mus musculus [2]. Further, on D(2) dopamine receptor, the IC50 is > 10 µM.

In the case of `Cc1[nH]n(C)c(=O)c1C(=N)c1ccc(N)cc1`, the ED50 in the test on Mus musculus [1] and with Mus musculus [2] was > 100 mg/kg each time.

Take `C/N=C(/c1cccc(Cl)c1)c1c(C)[nH]n(C)c1=O`: the values for the ED50 in the test with Mus musculus [1] and in the test on Mus musculus [2] were 73.1 mg/kg and 50.5 mg/kg, respectively.

Consider `CC(=O)/N=C(\c1cccc(Cl)c1)c1c(C)[nH]n(C)c1=O`, for which the ED50 with Mus musculus [1] was > 100 mg/kg; with Mus musculus [2], 25.1 mg/kg. Moreover, the IC50 at D(2) dopamine receptor is > 1 µM.

On to `Cc1[nH]n(C)c(=O)c1C(=N)c1ccc([N+](=O)[O-])cc1`, for which the ED50 in the test with Mus musculus [1] and in the test with Mus musculus [2] was > 90 mg/kg each time.

For the compound `Cc1[nH]n(C(C)C)c(=O)c1C(=N)c1cccc(Cl)c1`, the ED50 with Mus musculus [1] was > 30 mg/kg; with Mus musculus [2] it was 25 mg/kg. In addition, the IC50 on D(2) dopamine receptor was > 10 µM.

On to `Cc1[nH]n(C)c(=O)c1C(=N)c1cc(Cl)cc(Cl)c1`, for which the results for the ED50 with Mus musculus [1] and in the test on Mus musculus [2] were > 100 mg/kg and 34.9 mg/kg, respectively.

`CCCCn1[nH]c(C)c(C(=N)c2cccc(Cl)c2)c1=O`: the 50% effective dose (ED50) in the test with Mus musculus [1] was 62.5 mg/kg; with Mus musculus [2], 88.3 mg/kg.

On to `CCCn1[nH]c(C)c(C(=N)c2cccc(Cl)c2)c1=O`, for which the results for the ED50 with Mus musculus [1] and in the test with Mus musculus [2] were > 30 mg/kg and 21.5 mg/kg, respectively. In addition, the IC50 on D(2) dopamine receptor is > 10 µM.

As to `CCCn1[nH]c(C)c(C(=N)c2ccccc2)c1=O`, the ED50 is 25.2 mg/kg with Mus musculus [1] and 11.6 mg/kg with Mus musculus [2].

Turning to `Cn1[nH]cc(C(=N)c2cccc(Cl)c2)c1=O`, the figures for the ED50 with Mus musculus [1] and with Mus musculus [2] were > 100 mg/kg and 47.8 mg/kg, respectively.

With `Cc1cccc(C(=N)c2c(C)[nH]n(C)c2=O)c1`, the 50% effective dose (ED50) in the test with Mus musculus [1] was 79.3 mg/kg; in the test on Mus musculus [2] it was 33.1 mg/kg.

`Cc1[nH]n(C)c(=O)c1C(=N)c1ccco1`: the results for the ED50 in the test with Mus musculus [1] and in the test with Mus musculus [2] were > 100 mg/kg and 33.6 mg/kg, respectively.

With `Cc1[nH]n(C)c(=O)c1/C(=N/C(=O)C(Cl)Cl)c1cccc(Cl)c1`, the ED50 is > 100 mg/kg in the test on Mus musculus [1] and 35.5 mg/kg in the test on Mus musculus [2]. Also, the half-inhibitory concentration (IC50) on D(2) dopamine receptor was > 1 µM.

With `Cc1[nH]n(C)c(=O)c1C(=N)c1cccs1`, the ED50 in the test on Mus musculus [1] was > 90 mg/kg; in the test on Mus musculus [2], 40.5 mg/kg.

Turning to `COc1ccccc1C(=N)c1c(C)[nH]n(C)c1=O`, the figures for the ED50 in the test on Mus musculus [1] and in the test with Mus musculus [2] were 87.9 mg/kg and 46.6 mg/kg, respectively.

Turning to `Cc1[nH]n(C)c(=O)c1C(=N)c1ccc2ccccc2c1`, the ED50 in the test with Mus musculus [1] is > 100 mg/kg; with Mus musculus [2], 65.6 mg/kg.

With `Cc1[nH]n(C)c(=O)c1C(=N)c1cccc(Cl)c1`, the median effective dose (ED50) with Mus musculus [1] is > 100 mg/kg; with Rattus norvegicus [3], 23.7 mg/kg; in the test on Rattus norvegicus [6], 17 mg/kg; in [8] it was 16.3 mg/kg; in the test on Mus musculus [2], 15.2 mg/kg. Further, the IC50 (on D(1A) dopamine receptor; in [5]; in test [9]; at D(2) dopamine receptor) was > 10 µM in each case. The Control in the test on Rattus norvegicus [4] is -25%. In addition, in test [7], the minimal effective dose was > 100 mg/kg.

For the compound `Cc1[nH]n(C)c(=O)c1C(=N)c1cccc(Br)c1`, the median effective dose (ED50) with Mus musculus [1] is > 30 mg/kg; in the test on Mus musculus [2], 20.5 mg/kg. Besides, the IC50 on D(2) dopamine receptor was > 10 µM.

With `Cc1ccc(C(=N)c2c(C)[nH]n(C)c2=O)cc1`, the ED50 in the test on Mus musculus [1] and in the test with Mus musculus [2] was > 100 mg/kg throughout.

In the case of `COc1ccc(C(=N)c2c(C)[nH]n(C)c2=O)cc1`, the ED50 in the test on Mus musculus [1] and with Mus musculus [2] was > 100 mg/kg throughout.

On to `Cc1[nH]n(C)c(=O)c1C(=N)c1ccc(C(F)(F)F)cc1`, for which the results for the ED50 with Mus musculus [1] and in the test on Mus musculus [2] were > 30 mg/kg and 31.4 mg/kg, respectively. Moreover, at D(2) dopamine receptor, the 50% inhibitory concentration (IC50) is > 10 µM.

With `Cc1[nH]n(C)c(=O)c1C(=N)c1cccc([N+](=O)[O-])c1`, the ED50 is > 100 mg/kg in the test on Mus musculus [1] and 38.8 mg/kg with Mus musculus [2].

As for `Cc1[nH]n(C)c(=O)c1C(=N)c1cccc(C(F)(F)F)c1`, the ED50 in the test on Mus musculus [1] and in the test with Mus musculus [2] was > 30 mg/kg each time.

With `Cc1[nH]n(C)c(=O)c1C(=N)c1ccccc1`, the ED50 was determined as 30.2 mg/kg with Mus musculus [1] and 13.9 mg/kg in the test on Mus musculus [2]. For the same compound, the IC50 on D(2) dopamine receptor is > 10 µM.

Take `Cn1[nH]cc(C(=N)c2ccccc2)c1=O`: the ED50 was > 100 mg/kg in the test on Mus musculus [1] and 49.1 mg/kg in the test on Mus musculus [2].

`CCc1[nH]n(C)c(=O)c1C(=N)c1cccc(Cl)c1`: the ED50 in the test with Mus musculus [1] stood at 47.6 mg/kg; in the test with Mus musculus [2] it was 60.6 mg/kg.

Take `Cc1[nH]n(C)c(=O)c1C(=N)c1ccccc1Cl`: the ED50 in the test with Mus musculus [1] stood at 50.8 mg/kg; in the test with Mus musculus [2] it was 31.1 mg/kg.

Regarding `CCn1[nH]c(C)c(C(=N)c2cccc(Cl)c2)c1=O`, the ED50 with Mus musculus [1] was found to be 45.3 mg/kg; in the test on Mus musculus [2], 16 mg/kg. At D(2) dopamine receptor, the IC50 is > 10 µM.

For the compound `Cc1[nH]n(C)c(=O)c1C(=N)c1ccc(F)cc1`, the ED50 with Mus musculus [1] was > 30 mg/kg; in the test with Mus musculus [2], 15 mg/kg. The IC50 at D(2) dopamine receptor is > 10 µM.

In the case of `Cc1[nH]n(C)c(=O)c1C(=N)c1ccc(Cl)c(Cl)c1`, the ED50 with Mus musculus [1] is > 30 mg/kg; in the test with Mus musculus [2], 26.4 mg/kg.

For `CCCCn1[nH]c(C)c(C(=N)c2ccccc2)c1=O`, the values for the 50% effective dose (ED50) in the test on Mus musculus [1] and in the test with Mus musculus [2] were > 100 mg/kg and 48.7 mg/kg, respectively.

Regarding `Cc1[nH]n(C)c(=O)c1/C(=N/C(=O)C(F)(F)F)c1cccc(Cl)c1`, the figures for the ED50 with Mus musculus [1] and in the test on Mus musculus [2] were > 100 mg/kg and 17.9 mg/kg, respectively. Moreover, the 50% inhibitory concentration (IC50) on D(2) dopamine receptor was > 10 µM.

In the test on Mus musculus [1], `CN1CCN(C2=Nc3cc(Cl)ccc3Nc3ccccc32)CC1` [CLOZAPINE] returned a median effective dose (ED50) of 10 mg/kg.

On to `CSc1ccc2c(c1)N(CCC1CCCCN1C)c1ccccc1S2` (stereo not given) [THIORIDAZINE], for which the ED50 is > 100 mg/kg with Mus musculus [1]; 28.3 mg/kg with Rattus norvegicus [3]; 14.4 mg/kg in the test with Rattus norvegicus [6]; 4 mg/kg in test [8]; 2.9 mg/kg with Mus musculus [2]. The Control in the test with Rattus norvegicus [10] and in the test on Rattus norvegicus [11] was 918% in each case. In addition, the minimal effective dose in [7] amounted to 2.5 mg/kg.
